Bioassay records deposited in PubChem BioAssay by Broad Institute.
GSIS activator: primary screen for activators of insulin secretion dependent on glucose, INS-1E cells, GLuc reporter luminescence; INS-1E GLuc reporter insulin secretion, 2-3 h; activation, % at 16.6 µM; 370,000 tested, 0.61% active; AID 743287;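 active = lowest replicate activation of at least 40%, so every replicate reaches that level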
Rtt109 HAT inh: C. albicans Rtt109 histone acetyltransferase inhibition | Q5AAJ8 | 330,000 tested, 0.16% active | purified Rtt109/Vps75, ThioGlo CoA-SH fluorescence, 4 h | inhibition, % at 34.9 µM;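 active = inhibition of at least 50% in every replicate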
dFosB act-1: mouse delta FosB homodimer activation; purified delta FosB, TAMRA-CDK5 oligo fluorescence polarization; percent of positive-control signal above neutral wells; activation, % at 25 µM; 340,000 tested, 0.99% active;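 active = mean activation above about 17%, with every replicate also reaching it, limit read from the data, passing the limit was not always enough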
Target sequence (P13346 whole entry, looked up): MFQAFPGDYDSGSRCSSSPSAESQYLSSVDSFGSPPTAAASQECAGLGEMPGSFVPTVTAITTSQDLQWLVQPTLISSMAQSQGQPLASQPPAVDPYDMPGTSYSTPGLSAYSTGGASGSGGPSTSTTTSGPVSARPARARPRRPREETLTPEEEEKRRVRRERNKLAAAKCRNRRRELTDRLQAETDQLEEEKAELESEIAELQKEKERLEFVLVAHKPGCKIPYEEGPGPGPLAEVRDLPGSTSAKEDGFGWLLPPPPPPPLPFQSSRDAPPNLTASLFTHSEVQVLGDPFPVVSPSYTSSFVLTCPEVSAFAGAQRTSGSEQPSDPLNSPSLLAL
Env fusion inh: HIV envelope-mediated fusion inhibition; HeLa-JRFL Env/CEM21 cell fusion, luciferase; inhibition, % at 12.3 µM; 360,000 tested, 1.1% active; AID 651610;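 active = mean replicate inhibition score of at least 50 and every replicate individually at or above 50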
miR122 inh: miR-122 inhibition in Huh7 cells; 340,000 tested, 0.3% active; activation (reporter increase), % at 12.5 µM; AID 602342; Huh7 miR-122 Renilla luciferase sensor, 48 h; neutral wells = 0, positive control = 100;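 active = mean replicate activation score at least 90 and every replicate individually at or above 90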;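 also: higher luciferase means less miR-122 activity so hits act as miR-122 inhibitors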
Cneo AK release: Cryptococcus neoformans lysis via adenylate kinase release | C. neoformans lysis, adenylate kinase release luminescence, 4 h; normalised: neutral wells 0, clomiphene wells 100 | lysis activity, % at 15 µM | 360,000 tested, 0.2% active | AID 651654;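 active = mean lysis activity across replicates of at least 80%, whatever share of replicates individually reach that level; inactive = mean lysis activity below 80%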
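Assay system: Cryptococcus neoformans yeast cells / Dosing: single-point compound dose / Timing: 4 h at 37 °C static, read 1 h later / Measured by: luminescence of released adenylate kinase using an AK detection reagent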
dFosB act-2: enhances mouse delta FosB homodimer binding to DNA | AID 588690 | shares compounds with dFosB act-1 | purified delta FosB, TAMRA-CDK5 oligo fluorescence polarization; normalised: neutral wells 0, positive control 100 | 2,400 tested, under 10 active | activation, % at 24.9 µM;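 active = highest replicate activation at or above 34% and every replicate reaching that threshold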;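 also: higher polarization means more probe DNA bound by delta FosB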
Hits are given with their value. Shown are actives, neighbours in structure and some others; about 2.4% of the full set was active somewhere.

C=CC(=O)Nc1cccc(CN2C(=O)N(c3cc(OC)cc(OC)c3)Cc3cnc(NCCCCN(CC)CC)nc32)c1 was read as Rtt109 HAT inh inactive, dFosB act-1 36, miR122 inh inactive, Cneo AK release inactive and dFosB act-2 inconclusive.
O=C(NNC(=O)c1ccc(-c2ccccc2)cc1)Nc1ccc(F)cc1F was read as GSIS activator inactive, Rtt109 HAT inh inactive, dFosB act-1 30.0, Env fusion inh inactive, miR122 inh inactive, Cneo AK release inactive and dFosB act-2 inactive.
`O=C(Nc1nc2ccc(F)cc2s1)c1ccc(N2CCCC2=O)cc1` gave GSIS activator inactive, Rtt109 HAT inh inactive, dFosB act-1 25, Env fusion inh inactive, miR122 inh inactive, Cneo AK release inactive and dFosB act-2 inactive.
CC(C)c1c(C(=O)N/N=C/c2ccc3c(c2)OCO3)nnn1-c1nonc1N was read as GSIS activator inactive, Rtt109 HAT inh inactive, dFosB act-1 inactive, Env fusion inh inactive, miR122 inh inactive and Cneo AK release inactive.
For O=C(NCc1ccco1)c1ccc2c(=O)n(-c3ccccc3)c(=S)[nH]c2c1 the results were GSIS activator inactive, Rtt109 HAT inh inactive, dFosB act-1 35, Env fusion inh inactive, miR122 inh inactive, Cneo AK release inactive and dFosB act-2 inactive.
For COCC(=O)Nc1ccc2c(c1)OC[C@H](C)N(Cc1cccc(F)c1)C[C@H](C)[C@H](OC)CN(C)C2=O the results were GSIS activator inactive, Env fusion inh inactive and Cneo AK release inactive.
`CO[C@@H]1CN(C)C(=O)c2cc(NS(=O)(=O)CC(F)(F)F)ccc2OC[C@H](C)N(Cc2nccs2)C[C@H]1C` gave GSIS activator inactive and Env fusion inh inactive.
Screening Cc1sc2nc(SCC(=O)Nc3ccc(S(N)(=O)=O)cc3)[nH]c(=O)c2c1C returned GSIS activator inactive, Rtt109 HAT inh inactive, dFosB act-1 101.3, Env fusion inh inactive, miR122 inh inactive, Cneo AK release inactive and dFosB act-2 inactive.
`CC(C)CC#Cc1ccc([C@H]2[C@@H](CO)N3C(=O)CN(C(=O)NC(C)C)C[C@@H]23)cc1` gave GSIS activator inactive.
`CCNC(=O)[C@H]1[C@H](CO)[C@H]2Cn3c(ccc(-c4ccc(OC)cc4)c3=O)[C@@H]1N2CC` gave GSIS activator inactive, miR122 inh inactive and Cneo AK release inactive.
CC(C)CNC(=O)[C@@]1(c2ccc([N+](=O)[O-])cc2)CC(=O)N(CC23CC4CC(CC(C4)C2)C3)[C@@H]1c1ccc(CO)cc1 was read as Env fusion inh inactive and Cneo AK release inactive.
`Cc1ccc(C)c(NC(=O)CCC(=O)NNS(=O)(=O)c2ccc(Cl)cc2)c1` gave GSIS activator inactive, Rtt109 HAT inh inactive, dFosB act-1 23, Cneo AK release inactive and dFosB act-2 inactive.
Screening COc1ccc(/C=C/C(=O)Nc2c(C)nn(C)c2C)cc1COc1ccc(Cl)cc1Br returned dFosB act-1 130.8, Env fusion inh inactive, miR122 inh inactive, Cneo AK release inactive and dFosB act-2 inactive.
For CC(=O)NC[C@H]1O[C@@H](n2ccc(N)nc2=O)[C@H](O)[C@@H]1O the results were GSIS activator inactive, miR122 inh inactive and Cneo AK release inactive.
CCOC(=O)N1CCN(S(=O)(=O)c2cc(OCC)ccc2OCC)CC1 was read as Rtt109 HAT inh inactive, dFosB act-1 inactive, Env fusion inh inactive, miR122 inh 143 and Cneo AK release inactive.
For CC(=O)N(C)C[C@H]1Oc2cc(-c3ccncc3)ccc2S(=O)(=O)N([C@H](C)CO)C[C@H]1C the results were GSIS activator inactive, Env fusion inh inactive, miR122 inh inactive and Cneo AK release inactive.
`Cc1noc(C)c1S(=O)(=O)N(C)C[C@H]1Oc2ccc(NS(=O)(=O)c3cn(C)cn3)cc2CC(=O)N([C@H](C)CO)C[C@@H]1C` gave GSIS activator inactive, Env fusion inh inactive, miR122 inh inactive and Cneo AK release inactive.
CCn1c(=O)c(C(=O)Nc2ncccc2O)c(O)c2ccccc21 was read as GSIS activator inactive, Rtt109 HAT inh inactive, dFosB act-1 25.7, Env fusion inh inactive, miR122 inh inactive, Cneo AK release inactive and dFosB act-2 inactive.
Cc1noc(C)c1S(=O)(=O)N(C)C[C@@H]1Oc2ccc(NC(=O)Nc3ccccc3)cc2CC(=O)N([C@@H](C)CO)C[C@H]1C was read as GSIS activator inactive, Env fusion inh inactive and miR122 inh inactive.
For c1nc(NCc2ccc3c(c2)OCO3)c2cc(-c3ccc4c(c3)OCCO4)ccc2n1 the results were GSIS activator inactive, Rtt109 HAT inh inactive, dFosB act-1 39, Env fusion inh inactive, Cneo AK release inactive and dFosB act-2 inactive.
N#C/C(=C(/O)COC(=O)c1ccc2c(c1)OCCO2)c1nc2ccccc2[nH]1 was read as Rtt109 HAT inh inactive, dFosB act-1 39.4, Env fusion inh inactive, miR122 inh inactive, Cneo AK release inactive and dFosB act-2 inactive.
For COCC(=O)Nc1ccc2c(c1)[C@H]1C[C@@H](CC(=O)NCc3cccnc3)O[C@H](CO)[C@H]1O2 the results were GSIS activator inactive, Env fusion inh inactive, miR122 inh inactive and Cneo AK release inactive.
Cc1cc(C)c(S(=O)(=O)N2CCc3ccccc32)c(C)c1 was read as GSIS activator inactive, Rtt109 HAT inh inactive, dFosB act-1 27, Env fusion inh inactive, miR122 inh inactive, Cneo AK release inactive and dFosB act-2 inactive.
C[C@H](CO)N1C[C@H](C)[C@H](CN(C)S(=O)(=O)c2cn(C)cn2)OCCCC[C@H](C)Oc2ccc(NC(=O)Nc3ccc(C(F)(F)F)cc3)cc2C1=O was read as GSIS activator inactive, Env fusion inh inactive, miR122 inh inactive and Cneo AK release inactive.
For CCCN(C(=O)COC(=O)CCOc1ccc(C)cc1)c1c(N)n(Cc2ccccc2)c(=O)[nH]c1=O the results were GSIS activator inactive, Rtt109 HAT inh inactive, dFosB act-1 inactive, Env fusion inh inactive and Cneo AK release inactive.
Screening COc1ccc2oc(C(=O)OCC(=O)Nc3ccc(OC)c(S(N)(=O)=O)c3)c(C)c2c1 returned GSIS activator inactive, Rtt109 HAT inh inactive, dFosB act-1 inactive, Env fusion inh inactive, miR122 inh inactive and Cneo AK release inactive.
`CC(=O)c1ccc(NC(=O)c2ccc(-n3cnnn3)cc2)cc1` gave GSIS activator inactive, Rtt109 HAT inh inactive, dFosB act-1 24.0, Env fusion inh inactive and dFosB act-2 inactive.
